From ChEMBL document CHEMBL1135458, “Discovery and biological evaluation of a new family of potent modulators of multidrug resistance: reversal of multidrug resistance of mouse lymphoma cells by new natural jatrophane diterpenoids isolated from Euphorbia species” (2002) come the findings set out here.

Each structure is given as a SMILES string.

Assay type in all cases: functional
In assay [1] the test system is Lymphoma cell line. Briefly: Ability to reverse the multidrug resistance (MDR) of mouse Lymphoma cells, FL-1at 2 ug/mL. On the set-up: reference not given here. An outline of the steps:
(§1)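 L5178 mouse T-cell lymphoma cells carrying the MDR1 gene (via pHa MDR1/A retrovirus, kept under 60 ng/mL colchicine), with the L5178Y parent line. Cells grown in McCoy's 5A with 10% heat-inactivated horse serum. Cells at 2 × 10^6/mL in serum-free medium were given compound (1.0 mg/mL DMSO stock) for 10 min at room temperature. Rhodamine 123 (5.2 µM final) was then added for 20 min at 37 °C. Cells were washed twice, resuspended in PBS, and read by flow cytometry for FSC, SSC and FL-1.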

The subject of assay [2] is Lymphoma cell line. Briefly: Ability to reverse the multidrug resistance (MDR) of mouse Lymphoma cells, FL-1at 20 ug/mL. On the set-up: reference not given here. The method in brief:
as §1

Assay [3] concerns Lymphoma cell line. Briefly: Ability to reverse the multidrug resistance (MDR) of mouse Lymphoma cells, by shrinkage (FSC) at 20 ug/mL. The method in brief: as §1
The test system of assay [4] is Lymphoma cell line. In words: Ability to reverse the multidrug resistance (MDR) of mouse Lymphoma cells, by Granulation (SSC) at 2 ug/mL. The method in brief: as §1
Assay [5] deals with Lymphoma cell line. Briefly: Ability to reverse the multidrug resistance (MDR) of mouse Lymphoma cells, by Granulation (SSC) at 20 ug/mL. An outline of the steps:
as §1

Assay [6] has as its system Lymphoma cell line. In words: Ability to reverse the multidrug resistance (MDR) of mouse Lymphoma cells, fluorescence activity ratio at 2 ug/mL. An outline of the steps: (§2)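 Rhodamine 123 accumulation by flow cytometry. MDR1-transduced L5178 mouse lymphoma cells and parental L5178Y cells at 2 × 10^6/mL in serum-free McCoy's 5A. Compound from DMSO stock for 10 min at room temperature, then 5.2 µM rhodamine 123 for 20 min at 37 °C, with two washes. Activity ratio: treated/untreated fluorescence of MDR cells divided by treated/untreated fluorescence of parental cells.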

Assay [7] deals with Lymphoma cell line. In words: Ability to reverse the multidrug resistance (MDR) of mouse Lymphoma cells, fluorescence activity ratio at 20 ug/mL. The method in brief: as §2
The test system of assay [8] is Lymphoma cell line. Briefly: Ability to reverse the multidrug resistance (MDR) of mouse Lymphoma cells, by shrinkage (FSC) at 2 ug/mL. The method in brief: as §1
For assay [9], the system named is Lymphoma cell line. In words: Ability to reverse the multidrug resistance (MDR) of mouse Lymphoma cells, FL-1at 4 ug/mL. An outline of the steps: as §1
Assay [10] concerns Lymphoma cell line. Briefly: Ability to reverse the multidrug resistance (MDR) of mouse Lymphoma cells, by shrinkage (FSC) at 4 ug/mL. An outline of the steps:
as §1

The test system of assay [11] is Lymphoma cell line. Briefly: Ability to reverse the multidrug resistance (MDR) of mouse Lymphoma cells, by Granulation (SSC) at 4 ug/mL. An outline of the steps:
as §1

Assay [12] concerns Lymphoma cell line. Briefly: Ability to reverse the multidrug resistance (MDR) of mouse Lymphoma cells, fluorescence activity ratio at 4 ug/mL. An outline of the steps: as §2
Assay [13] concerns Lymphoma cell line. In words: Ability to reverse the multidrug resistance (MDR) of mouse Lymphoma cells, FL-1at 5 ug/mL. The method in brief: as §1
Assay [14] concerns Lymphoma cell line. In words: Ability to reverse the multidrug resistance (MDR) of mouse Lymphoma cells, by shrinkage (FSC) at 5 ug/mL. An outline of the steps:
as §1

Assay [15] relates to Lymphoma cell line. In words: Ability to reverse the multidrug resistance (MDR) of mouse Lymphoma cells, by Granulation (SSC) at 5 ug/mL. An outline of the steps: as §1
Assay [16] relates to Lymphoma cell line. In words: Ability to reverse the multidrug resistance (MDR) of mouse Lymphoma cells, fluorescence activity ratio at 5 ug/mL. An outline of the steps: as §2

In the case of `CC(=O)O[C@@H]1[C@@H](OC(C)=O)C(C)(C)/C=C/[C@H](C)[C@H](OC(C)=O)[C@@]2(OC(C)=O)C[C@H](C)[C@H](OC(=O)c3ccccc3)/C2=C\[C@](C)(O)[C@@H]1OC(C)=O`, the FL-1 in assay [1] is given as 37.12; in assay [2], 41.9. The FSC in [3] is recorded as 658.03; in assay [8], 641.56. The SSC in assay [4] is 166.49; in assay [5] it was 175.29. Besides, the Fluorescence activity ratio in [6] was 4.31; in assay [7], 4.86.

For the compound `CC(=O)O[C@@H]1[C@@H](OC(C)=O)C(C)(C)/C=C/[C@H](C)C(=O)[C@@]2(OC(C)=O)C[C@@H](C)[C@H](OC(=O)c3ccccc3)/C2=C\[C@](C)(O)[C@@H]1OC(C)=O`, the FL-1 in assay [1] is 532.78; in [2], 401.98. Also, the FSC is on record as 565.55 in assay [3] and 562.62 in [8]. The SSC stood at 237.88 in assay [4] and 232.7 in assay [5]. Also, the Fluorescence activity ratio was 8.87 in assay [6] and 6.7 in [7].

Consider `CC(=O)O[C@@H]1[C@@H](OC(C)=O)C(C)(C)/C=C/[C@H](C)[C@H](OC(C)=O)[C@@]2(OC(C)=O)C[C@@H](C)[C@H](OC(=O)c3ccccc3)[C@@H]2/C=C(\C)[C@@H]1O`, for which the FL-1 in assay [1] is listed as 180.81; in assay [2] it was 299.93. For the same compound, the results for the FSC in assay [3] and in assay [8] were 654.67 and 653.55, respectively. Also, the SSC came to 165.87 in assay [4] and 167.73 in assay [5]. Besides, the Fluorescence activity ratio in assay [6] came out at 20.98; in [7] it was 34.79.

Consider `C=C1[C@H](OC(C)=O)[C@@H](O)[C@@H](OC(=O)c2cccnc2)C(C)(C)/C=C/[C@H](C)[C@H](OC(C)=O)[C@@]2(O)C[C@@](C)(OC(C)=O)[C@H](OC(=O)c3ccccc3)[C@@H]2[C@H]1OC(C)=O`, for which the FL-1 in [1] was determined as 155.62; in [2], 878.14. Further, the FSC in assay [3] came to 636.35; in [8], 632.81. Moreover, the SSC amounted to 301.64 in [4] and 291.38 in [5]. The figures for the Fluorescence activity ratio in [6] and in [7] were 12.75 and 71.98, respectively.

Turning to `C=C1[C@H](OC(=O)C(C)C)[C@@H](OC(C)=O)[C@@H](OC(C)=O)C(C)(C)/C=C/[C@@H](C)C(=O)[C@@]2(OC(C)=O)C[C@@](C)(OC(C)=O)[C@H](OC(C)=O)[C@@H]2[C@H]1OC(C)=O`, the FL-1 in [1] is given as 166.44; in [2], 444.35. Further, the FSC in [3] turned out to be 620.4; in assay [8], 589.78. In addition, the SSC in [4] was determined as 246.26; in [5], 254.87. Besides, the figures for the Fluorescence activity ratio in assay [6] and in [7] were 5.52 and 14.75, respectively.

On to `C=C1[C@H](OC(C)=O)[C@@H](OC(C)=O)[C@@H](OC(C)=O)C(C)(C)/C=C/[C@H](C)[C@H](OC(C)=O)[C@@]2(O)C[C@@](C)(OC(C)=O)[C@H](OC(=O)c3ccccc3)[C@@H]2[C@H]1OC(C)=O`, for which the figures for the FL-1 in assay [1] and in [2] were 505.23 and 888.3, respectively. For the same compound, the FSC in [3] is listed as 587.54; in assay [8] it was 577.39. Besides, the SSC worked out at 239.85 in assay [4] and 239.54 in assay [5]. The Fluorescence activity ratio is listed as 16.77 in assay [6] and 29.48 in assay [7].

Regarding `C=C1[C@H](OC(=O)C(C)C)[C@H](OC(=O)C(C)C)[C@@H](OC(C)=O)C(C)(C)[C@@H]2O[C@H]2[C@@H](C)C(=O)[C@@]2(OC(C)=O)C[C@@](C)(OC(C)=O)[C@H](OC(C)=O)[C@@H]2[C@H]1OC(C)=O`, the values for the FL-1 in [1] and in [2] were 31.98 and 34.14, respectively. Further, the FSC in assay [3] amounted to 667.76; in [8] it was 659.4. The SSC in [4] came to 165.11; in assay [5] it was 176.12. In addition, the Fluorescence activity ratio is 3.71 in [6] and 3.96 in assay [7].

As for `CC(=O)O[C@@H]1[C@@H](OC(C)=O)C(C)(C)/C=C/[C@H](C)C(=O)[C@@]2(OC(C)=O)C[C@@H](C)[C@H](OC(=O)c3ccccc3)/C2=C\[C@](C)(OC(C)=O)[C@@H]1OC(C)=O`, the FL-1 in [1] was found to be 634.88; in assay [2], 965.2. The FSC in [3] worked out at 563.73; in assay [8] it was 561.94. In addition, the SSC in assay [4] came out at 238.57; in assay [5], 228.49. Also, the Fluorescence activity ratio is 10.57 in assay [6] and 16.08 in [7].

Take `C=C1[C@H](OC(C)=O)C[C@@H](OC(=O)c2cccnc2)C(C)(C)/C=C/[C@@H](C)C(=O)[C@@]2(OC(C)=O)C[C@H](C)[C@H](OC(C)=O)[C@@H]2[C@H]1OC(C)=O`: the FL-1 in [1] is recorded as 423.87; in assay [2], 906.08. The FSC is 640.31 in assay [3] and 634.95 in [8]. In addition, the SSC worked out at 300.61 in [4] and 297.54 in assay [5]. For the same compound, the values for the Fluorescence activity ratio in assay [6] and in assay [7] were 34.74 and 74.27, respectively.

On to `CC(=O)O[C@@H]1[C@@H](OC(C)=O)C(C)(C)/C=C/[C@H](C)C(=O)C2(OC(C)=O)C[C@@](C)(O)[C@H](OC(=O)c3ccccc3)/C2=C\[C@](C)(OC(C)=O)[C@@H]1OC(C)=O` (stereo partly drawn), for which the FL-1 is reported as 525.32 in [1] and 764.3 in [2]. The FSC is 555.8 in assay [3] and 558.57 in [8]. Besides, the figures for the SSC in [4] and in assay [5] were 235.31 and 231.39, respectively. Besides, the Fluorescence activity ratio in assay [6] was determined as 8.75; in assay [7], 12.73.

As to `C=C1[C@H](OC(=O)C(C)C)[C@@H](O)[C@@H](OC(C)=O)C(C)(C)/C=C/[C@H](C)[C@H](OC(C)=O)[C@@]2(O)C[C@@](C)(OC(C)=O)[C@H](OC(=O)c3ccccc3)[C@@H]2[C@H]1OC(C)=O`, the FL-1 in assay [1] was 90.12; in [9] it was 32.37. The FSC worked out at 638.02 in assay [10] and 625.31 in assay [8]. Besides, the figures for the SSC in assay [4] and in assay [11] were 333.78 and 335.77, respectively. Further, the Fluorescence activity ratio is reported as 6.3 in assay [6] and 2.26 in assay [12].

Regarding `C=C1[C@H](OC(C)=O)CC(=O)C(C)(C)/C=C/[C@@H](C)C(=O)[C@@]2(OC(C)=O)C[C@@](C)(OC(C)=O)[C@H](OC(C)=O)[C@@H]2[C@H]1OC(C)=O` [ESULATIN B], the figures for the FL-1 in assay [1] and in assay [2] were 31.47 and 95.54, respectively. The results for the FSC in assay [3] and in assay [8] were 631.19 and 642.45, respectively. The SSC was found to be 313.58 in assay [4] and 307.84 in [5]. Further, the Fluorescence activity ratio came to 2.58 in [6] and 7.83 in assay [7].

Turning to `C=C1[C@H](OC(C)=O)C[C@@H](OC(C)=O)C(C)(C)/C=C/[C@@H](C)C(=O)[C@@]2(OC(C)=O)C[C@@](C)(OC(C)=O)[C@H](OC(C)=O)[C@@H]2[C@H]1OC(C)=O` [ESULATIN D], the results for the FL-1 in assay [1] and in [9] were 35.43 and 57.73, respectively. Moreover, the FSC was 638.32 in [10] and 626.3 in [8]. In addition, the SSC in assay [4] worked out at 336.52; in [11], 339.15. The Fluorescence activity ratio is 2.47 in assay [6] and 4.03 in [12].

In assay [13], `COc1ccc(CCN(C)CCCC(C#N)(c2ccc(OC)c(OC)c2)C(C)C)cc1OC` (stereo not drawn) [VERAPAMIL] returned an FL-1 of 170.3. The compound further yielded an FSC in assay [14] of 569.63. In assay [15], this compound came in with an SSC of 177.48. The Fluorescence activity ratio in assay [16] came to 8.27.
